Source: ChEMBL document CHEMBL4699541, “Fragment based drug design and diversity-oriented synthesis of carboxylic acid isosteres” (Bioorg Med Chem, 2020)

Experiments:
Type in all cases: physicochemical
[1] = Dissociation constant, pKa of compound in water by Sirius T3 apparatus based potentiometric titration analysis
[2] = Distribution coefficient, logD of compound at pH 3 by Sirius T3 apparatus based potentiometric titration analysis; conditions: octanol/water
[3] = Octanol/water partition coefficient, logP of compound by Sirius T3 apparatus based potentiometric titration analysis
Summary of the method: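 Measured by potentiometric (pH-metric) titration in an immiscible octanol–water biphasic system on a Sirius T3. Run at 25 °C at constant ionic strength (0.15 M KCl), using the pKa values determined earlier on the same instrument. Samples came from 50 mM DMSO stocks.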

[4] = Distribution coefficient, logD of compound at pH 8 by Sirius T3 apparatus based potentiometric titration analysis; conditions: octanol/water
[5] = Dissociation constant, pKa of compound in DMSO by Sirius T3 apparatus based potentiometric titration analysis
[6] = Dissociation constant, pKa of compound measured under acidic conditions by Sirius T3 apparatus based potentiometric titration analysis

SMILES | pKa [1] | logD [2] | logP [3] | logD [4] | pKa [5] | pKa [6]
Cc1cccc(C/C(N)=N/O)c1 | > 12 | – | – | – | – | 5.27
Cc1cccc(/C(N)=N/O)c1 | > 12 | – | – | – | – | 4.97
Cc1cccc(CC(=O)NS(C)(=O)=O)c1 | – | 0.44 | 0.97 | -1.58 | 4.63 | –
Cc1cccc(Cc2noc(S)n2)c1 | – | 1.42 | 2.39 | -0.7 | 3.19 | –
Cc1cccc(CC(N)=O)c1 | > 12 | – | – | – | – | –
Cc1cccc(Cc2nsc(O)n2)c1 | – | 2.02 | 2.15 | 0.42 | 6.35 | –
Cc1cccc(-c2nsc(O)n2)c1 | – | 2.04 | 2.22 | 0.34 | 5.99 | –
Cc1cccc(Cc2noc(O)n2)c1 | 5.59 | 1.39 | 1.63 | -0.42 | – | –
Cc1cccc(Cc2nnn[nH]2)c1 | – | 1.07 | 1.51 | -0.96 | 4.73 | –

Second part, the molecule after the results:

pKa [1] | logD [2] | logP [3] | logD [4] | pKa [5] | pKa [6] | SMILES
> 12 | – | – | – | – | – | Cc1cccc(C(N)=O)c1
4.13 | 1.35 | 1.98 | -0.7 | – | – | Cc1cccc(CC(=O)O)c1
– | 1.1 | 1.75 | -0.95 | 4.07 | – | Cc1cccc(-c2nnn[nH]2)c1
– | 1.26 | 2.32 | -0.87 | 2.95 | – | Cc1cccc(C2=C(O)COC2=O)c1
– | 1.44 | 2.65 | -0.7 | 2.64 | – | Cc1cccc(-c2noc(S)n2)c1
5.12 | 0.8 | 1.14 | -1.11 | – | – | Cc1cccc(-c2noc(O)n2)c1
3.99 | – | – | – | – | – | Cc1cccc(C(=O)O)c1
